# Rows were chosen to be rich in hits. Some 2.3% of all compounds tested hit in one or more screens of this group.
# OXTR potentiator: human OXTR potentiators, primary screen, fluorescence, CHO-OTR cells, Fluo-8 calcium. AID 2445, 2010. 320,000 tested, 0.061% active. Fluo-8 calcium fluorescence, potentiator mode; 0% = oxytocin EC15, 100% = EC100. activation, % at 3 µM. Oxytocin receptor (Homo sapiens), P30559;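 active = activation above that plate's cutoff, the mean activation of tested compounds plus 3 SD, cut at about 6.6% in these data, passing the limit was not always enough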
#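 Material: CHO-OTR cells, human receptor; compound dosing: single dose, 3.0 µM nominal final compound concentration; schedule: 6 min compound pre-incubation at room temperature, 100 s kinetic read; measured by: kinetic Fluo-8 calcium fluorescence; read-out basis: % activation vs EC15 and EC100 oxytocin; controls: EC15 oxytocin alone as 0%, 75 nM oxytocin as 100%; replicates: singlicate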
# OXTR ag: human OXTR agonists, primary screen, fluorescence, CHO-OTR cells, Fluo-8 calcium. activation, % at 3 µM. AID 2435, 2010. 320,000 tested, 0.32% active. Fluo-8 calcium fluorescence; normalized: DMSO 0%, oxytocin 100%;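 active = activation above the mean of all tested compounds plus 3 SD, cutoff set per screening run, cut at about 20% in these data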;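 also: peak over basal fluorescence ratio from a 100 s FLIPR kinetic read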
# V1aR counter: agonists of human V1a receptor, primary screen, counter-screen for OXTR agonist project, fluorescence, CHO-V1R cells. Vasopressin V1a receptor (Homo sapiens), P37288. Fluo-8 calcium fluorescence, agonist mode; 0% DMSO, 100% 3 nM vasopressin. activation, % at 3 µM. 320,000 tested, 0.25% active;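 active = activation above the mean activation of all tested compounds plus 3 SD, per screening run, cut at about 20% in these data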;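 also: signal is peak over basal fluorescence ratio across a 100 second FLIPR read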
# TAAR1 ag: human TAAR1 agonists, primary screen, Fluo-8 calcium fluorescence, CHO RD-HGA16 cells; 360,000 tested, 0.99% active; vehicle wells 0%, saturating PEA agonist 100%; activation, % at 3 µM; Trace amine-associated receptor 1 (Homo sapiens), Q96RJ0;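 active = activation above the mean activation of all test compounds in the run plus 3 SD, cut at about 38% in these data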
# Target sequence (Q96RJ0 whole entry, looked up): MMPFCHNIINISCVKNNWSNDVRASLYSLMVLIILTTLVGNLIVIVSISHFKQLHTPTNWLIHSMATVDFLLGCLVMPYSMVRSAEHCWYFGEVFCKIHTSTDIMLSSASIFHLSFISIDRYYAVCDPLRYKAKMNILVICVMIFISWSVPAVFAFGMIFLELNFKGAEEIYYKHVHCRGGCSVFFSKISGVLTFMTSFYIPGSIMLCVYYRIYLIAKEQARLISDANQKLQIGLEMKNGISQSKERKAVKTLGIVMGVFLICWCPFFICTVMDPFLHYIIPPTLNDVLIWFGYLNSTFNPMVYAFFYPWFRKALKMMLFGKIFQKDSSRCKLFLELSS
#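 test system = CHO RD-HGA16 cells carrying human TAAR1 plus Gα16 | schedule = 17-24 h seeding, 75 min 37 °C dye, 30 min RT | compound dosing = 3 µM single concentration | control set = DMSO and PEA EC100 | replicates = n 1 | signal = Fluo-8 fluorescence, 5 s baseline then 140 s kinetic read | measure = percent activation vs PEA EC100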
# TAAR1 antagonist: human TAAR1 antagonists, primary screen, Fluo-8 calcium fluorescence, CHO RD-HGA16 cells; Trace amine-associated receptor 1 (Homo sapiens), Q96RJ0; antagonist; inhibition, % at 3 µM; 360,000 tested, 1.5% active;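 active = inhibition above a per-plate cutoff, the mean inhibition of test compounds on that plate plus 3 SD, cut at about 49% in these data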
#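 test system = CHO RD-HGA16 cells bearing hTAAR1 | replication = singlicate | controls = DMSO-only wells and EC80 β-PEA-stimulated wells | reagent = EC80 β-phenethylamine stimulus | read-out basis = percent inhibition of PEA-evoked calcium signal, max/basal emission ratio | schedule = seeding 17-24 h prior, 75-min 37 °C, 30-min RT dye loading | signal = kinetic Fluo-8 calcium fluorescence measurement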
# TAAR1 nonsel count: nonselective antagonists in TAAR1 counter-screen cells, counter-screen for hTAAR1 antagonist project, cell-based, fluorescence, calcium; inhibition, % at 3 µM; counterscreen cell line, antagonist mode; AID 651780, 2012; 2,400 tested, 77% active; shares compounds with TAAR1 antagonist; in the data active = inhibition above about 22%;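 also: CHO-Ga16 host cells stimulated with ATP at an EC80 level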
# TAAR1 ant conf: human TAAR1 antagonists, retest of hits, confirmation, cell-based, fluorescence. TAAR1-expressing cells, fluorescence antagonist read-out. shares compounds with TAAR1 antagonist. inhibition, % at 3 µM. 2,400 tested, 40% active; in the data active = inhibition above about 49%;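 also: CHO-Ga16 host cells challenged with agonist PEA near its EC80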
# Ga16 nonsel ag: calcium activation in Ga16-expressing cells, counter-screen for TAAR1 antagonist project, cell-based, fluorescence | AID 651953, 2012 | activation, % at 3 µM | 2,400 tested, 18% active | agonist counterscreen | shares compounds with TAAR1 antagonist; in the data active = activation above about 12%
# TAAR1 ag count: TAAR1 activation by candidate antagonists – cell-based, fluorescence, counter-screen for TAAR1 antagonist project. shares compounds with TAAR1 antagonist. hTAAR1 cell line, agonist mode. activation, % at 3 µM. 2,400 tested, 2% active. AID 651955, 2012; in the data active = activation above about 37%;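 also: CHO cells stably expressing TAAR1 with calcium dye readout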
# Numbers stand for hits; – = inactive; · = not tested or not shown.
SMILES,OXTR potentiator,OXTR ag,V1aR counter,TAAR1 ag,TAAR1 antagonist,TAAR1 nonsel count,TAAR1 ant conf,Ga16 nonsel ag,TAAR1 ag count
CCNC(=O)c1ccccc1NC(=O)c1cccc(S(=O)(=O)N2CCC(C)CC2)c1,–,–,–,–,58.7,33.2,–,–,–
COc1ccc(N2CCN(C(=O)COC(=O)c3cc(S(=O)(=O)N(C)C)ccc3N3CCCC3)CC2)cc1,–,–,–,–,–,·,·,·,·
Cc1nc(-c2cccc(NC(=O)c3ccc(-n4nccc4C)cc3)c2)cs1,–,–,–,–,69,33,–,–,–
CC1CCCc2sc3nc(NCc4ccco4)n4ncnc4c3c21 (stereo not given),–,–,–,–,–,·,·,·,·
CC(C)C(=O)NC(=S)Nc1ccc(S(=O)(=O)N(C)Cc2ccccc2)cc1,–,–,–,–,69,34,50,–,–
CCNC(=O)c1cc(Cl)ccc1OC,–,–,–,–,–,·,·,·,·
O=C(CCC(=O)c1cccs1)NCCc1ccc(F)cc1,–,–,–,–,66.4,–,80.2,–,53.7
COc1ccc(-c2sc3ccccc3c2C#CCCO)cc1,–,–,–,–,–,·,·,·,·
Cc1c(Cl)cnc(NC(=O)COC(=O)c2ccncc2)c1Cl,–,–,–,–,100.7,–,–,–,–
O=C(NN=Cc1ccc2c(c1)CCC2)c1ccccc1[N+](=O)[O-],·,·,·,–,–,·,·,·,·
Cc1ccc(-n2cccc2C(=S)N=P(N(C)C)(N(C)C)N(C)C)cc1,–,–,–,–,–,·,·,·,·
COc1ccc(CC(=O)N(Cc2ccccc2)c2ccccc2)cc1S(=O)(=O)N1CCOCC1,–,–,–,–,82,32,55,15,–
Cc1cc(OCC(=O)N2CCC(O)(c3ccc(Cl)cc3)CC2)c2c(C)cc(=O)oc2c1,–,–,–,–,–,·,·,·,·
CCn1c(=NC(=O)c2cccc(N3C(=O)CCC3=O)c2)sc2c(C)ccc(OC)c21,–,–,–,–,60.5,30.5,–,–,–
O=C(Cc1c[nH]c2ccccc12)Nc1ccc(Nc2cccnc2)c(-c2ccc(F)c(F)c2)c1,·,·,·,–,87,42,65,14,–
Cc1nc(COc2ccccc2Cl)sc1-c1ccnc(N)n1,–,–,–,–,–,·,·,·,·
COC(=O)c1cn(Cc2cccnc2)c(=O)c2ccccc12,–,–,–,–,–,·,·,·,·
N/C(=N\c1nc2ccccc2o1)NC(=O)c1ccccc1NC(=O)c1ccccc1,–,–,–,–,65,33,–,–,–
O=C1CC2c3cc(-c4cc5ccccc5o4)ccc3CCN2C(=O)CN1Cc1ccccc1 (stereo not given),·,·,·,–,54,27,–,–,–
O=C1NC[C@@H](c2ccccc2)OC(=O)[C@@H](Cc2ccc(F)cc2)CC/C=C/C[C@H]1CC(=O)N(CCO)Cc1ccccc1,–,–,–,–,59.4,–,–,–,–

# Screening results from PubChem BioAssay.
